In brackets after ≈: the same amount, converted by molar mass.
Key:
[1] = test system: Candida albicans; assay: Antifungal activity against Candida albicans ATCC 24443 measured after 24 to 48 hrs by microdilution broth method; format: functional; details: time 24-48 hrs
Method in brief: (§1)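 Yeast broth microdilution per EUCAST, slightly modified. Medium was RPMI-1640 with 2% glucose, MOPS-buffered to pH 7.0. Compounds were tested at 0.98–500 μM with final DMSO ≤1.0% (v/v). Inoculum came from 18–24 h cultures, final ~1–5 × 10^5 CFU mL−1. Plates were incubated statically, dark and humidified, at 35 ± 2 °C. MIC was read visually at 24 and 48 h (no visible growth).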

[2] = test system: Mycobacterium avium; assay: Antimycobacterial activity against INH/RIF/rifabutin/OFX/EMB resistant Mycobacterium avium CNCTC 330/88 assessed as bacterial growth inhibition incubated for 14 days by two-fold serial dilution method; format: functional; details: CNCTC 330/88, 336 h, time 14 day
Method in brief: (§2)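 M. avium CNCTC 330/88 (stock suspension dilution 10−5) grown in Šula's semisynthetic liquid medium; two-fold serial dilutions 1000 to 1 μM from DMSO stocks (final DMSO 1.0% v/v); final load 1.5 × 10^5 CFU mL−1; MIC read visually as lowest concentration giving complete growth inhibition after 14 and 21 days.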

[3] = test system: Candida albicans; assay: Antifungal activity against Candida albicans CCM 8320 measured after 24 to 48 hrs by microdilution broth method; format: functional; details: time 24-48 hrs; method in brief: as §1
[4] = test system: Lichtheimia corymbifera; assay: Antifungal activity against Lichtheimia corymbifera CCM 8077 measured after 24 to 48 hrs by microdilution broth method; format: functional; details: time 24-48 hrs
Method in brief: (§3)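 Filamentous fungi tested by broth microdilution per EUCAST with minor changes. Compounds were tested at 0.98–500 μM with final DMSO ≤1.0% (v/v). Plates were incubated statically, dark and humidified, at 35 ± 2 °C for 24 and 48 h. MIC was the lowest concentration showing no visible growth.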

[5] = test system: Candida parapsilosis; assay: Antifungal activity against Candida parapsilosis ATCC 22019 measured after 24 to 48 hrs by microdilution broth method; format: functional; details: Lodderomyces parapsilosis, time 24-48 hrs; method in brief: as §1
[6] = test system: Candida tropicalis; assay: Antifungal activity against Candida tropicalis CCM 8264 measured after 24 to 48 hrs by microdilution broth method; format: functional; details: time 24-48 hrs; method in brief: as §1
[7] = test system: Candida parapsilosis; assay: Antifungal activity against Candida parapsilosis CCM 8260 measured after 24 to 48 hrs by microdilution broth method; format: functional; details: Lodderomyces parapsilosis, time 24-48 hrs; method in brief: as §1
[8] = test system: Aspergillus fumigatus; assay: Antifungal activity against Aspergillus fumigatus ATCC 204305 measured after 24 to 48 hrs by microdilution broth method; format: functional; details: time 24-48 hrs; method in brief: as §3
[9] = test system: Mycobacterium avium; assay: Antimycobacterial activity against INH/RIF/rifabutin/OFX/EMB resistant Mycobacterium avium CNCTC 330/88 assessed as bacterial growth inhibition incubated for 21 days by two-fold serial dilution method; format: functional; details: CNCTC 330/88, 504 h, time 21 day; method in brief: as §2
[10] = test system: Mycobacterium kansasii; assay: Antimycobacterial activity against multi-drug resistant Mycobacterium kansasii clinical isolate CNCTC 6509/96 assessed as bacterial growth inhibition incubated for 21 days by two-fold serial dilution method; format: functional; details: CNCTC 6509/96, 504 h, time 21 day
Method in brief: (§4)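 M. kansasii clinical isolate 6509/96 (stock dilution 10−4) in Šula's semisynthetic liquid medium; two-fold serial dilutions 1000 to 1 μM, DMSO final 1.0% v/v; final load 1.5 × 10^5 CFU mL−1; MIC read visually as complete growth inhibition at 7, 14 and 21 days.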

[11] = test system: Pichia kudriavzevii; assay: Antifungal activity against Candida krusei ATCC 6258 measured after 24 to 48 hrs by microdilution broth method; format: functional; details: time 24-48 hrs; method in brief: as §1
[12] = test system: Pichia kudriavzevii; assay: Antifungal activity against Candida krusei CCM 8271 measured after 24 to 48 hrs by microdilution broth method; format: functional; details: time 24-48 hrs; method in brief: as §1
[13] = test system: Trichophyton interdigitale; assay: Antifungal activity against Trichophyton interdigitale CCM 8377 measured after 24 to 48 hrs by microdilution broth method; format: functional; details: time 24-48 hrs
[14] = test system: Mycobacterium kansasii; assay: Antimycobacterial activity against multi-drug resistant Mycobacterium kansasii CNCTC 6509/96 clinical isolate assessed as bacterial growth inhibition incubated for 14 days by two-fold serial dilution method; format: functional; details: CNCTC 6509/96, 336 h, time 14 day; method in brief: as §4
[15] = test system: Aspergillus flavus; assay: Antifungal activity against Aspergillus flavus CCM 8363 measured after 24 to 48 hrs by microdilution broth method; format: functional; details: time 24-48 hrs; method in brief: as §3
[16] = test system: Mycobacterium tuberculosis; assay: Antimycobacterial activity against Mycobacterium tuberculosis H37Rv CNCTC 331/88 assessed as bacterial growth inhibition incubated for 21 days by two fold serial dilution method; format: functional; details: H37Rv CNCTC 331/88, 504 h, time 21 day
[17] = test system: Candida tropicalis; assay: Antifungal activity against Candida tropicalis ATCC 750 measured after 24 to 48 hrs by microdilution broth method; format: functional; details: time 24-48 hrs; method in brief: as §1
[18] = test system: Trichophyton interdigitale; assay: Antifungal activity against Trichophyton interdigitale ATCC 9533 measured after 24 to 48 hrs by microdilution broth method; format: functional; details: time 24-48 hrs
[19] = test system: Mycobacterium tuberculosis; assay: Antimycobacterial activity against multidrug sensitive Mycobacterium tuberculosis H37Rv CNCTC 331/88 assessed as bacterial growth inhibition incubated for 14 days by two-fold serial dilution method; format: functional; details: H37Rv CNCTC 331/88, 336 h, time 14 day
[20] = test system: Mycobacterium kansasii; assay: Antimycobacterial activity against INH/RIF/rifabutin/OFX/EMB Mycobacterium kansasii CNCTC 6509/96 clinical isolate assessed as bacterial growth inhibition incubated for 7 days by two-fold serial dilution method; format: functional; details: CNCTC 6509/96, 168 h, time 7 day
Method in brief: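 Šula's liquid semisynthetic medium; M. kansasii clinical isolate 6509/96 used at stock dilution 10−4, final ~1.5 × 10^5 CFU mL−1. Two-fold dilutions ran 1000–1 μM with final DMSO 1.0% (v/v). MIC was read visually as complete growth inhibition after 7, 14 and 21 days.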

[21] = Hemolytic activity in human Red blood cells assessed as effect of lipid bilayer membrane incubated for 1 hr by absorbance based spectrophotometric analysis; format: toxicity, cell-based; details: erythrocyte
Method in brief: (§5)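 Human erythrocyte suspension mixed 1:1 with compound in Hartmann's solution at final 125 μM, final DMSO 1.0% (v/v), 37 °C for 1 h. After centrifugation, released haemoglobin in the supernatant was read at 405 nm. Negative control was hRBCs with 1.0% DMSO; positive control was hRBCs sonicated for 1 min.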

[22] = test system: Staphylococcus epidermidis; assay: Antibacterial activity against Staphylococcus epidermidis ATCC 12228 assessed as bacterial growth inhibition incubated for 24 to 48 hrs by broth microdilution method; format: functional; details: time 24-48 hrs
Method in brief: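 Broth microdilution in cation-adjusted Mueller-Hinton broth, adapted from EUCAST. Compounds were tested at 0.98–500 μM with final DMSO ≤1.0% (v/v). Inoculum came from 16–24 h cultures, final ~5 × 10^5 CFU mL−1. Plates were incubated statically, dark and humidified, at 35 ± 2 °C. MIC was read by eye at 24 and 48 h as the lowest concentration with no visible growth.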

[23] = test system: Staphylococcus aureus; assay: Antibacterial activity against methicillin-resistant Staphylococcus aureus ATCC 43300 assessed as bacterial growth inhibition incubated for 24 to 48 hrs by broth microdilution method; format: functional; details: time 24-48 hrs
Method in brief: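 Broth microdilution per EUCAST with slight modification in cation-adjusted Mueller-Hinton broth; compounds from DMSO stocks (final DMSO ≤1.0% v/v), 0.98–500 μM; final inoculum about 5 × 10^5 CFU mL−1 from 16–24 h cultures; static incubation in dark, humidified air at 35 ± 2 °C; MIC read by eye at 24 and 48 h as lowest concentration without visible growth.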

[24] = Hemolytic activity in human Red blood cells assessed as hemolysis rate incubated for 1 hr by absorbance based spectrophotometric analysis relative to control; format: toxicity, cell-based, Erythrocyte; details: read-out: Activity; method in brief: as §5

| Structure (SMILES) | MIC [1] [µM] | MIC [2] [µM] | MIC [3] [µM] | MIC [4] [µM] | MIC [5] [µM] | MIC [6] [µM] | MIC [7] [µM] | MIC [8] [µM] | MIC [9] [µM] | MIC [10] [µM] | MIC [11] [µM] | MIC [12] [µM] | MIC [13] [µM] | MIC [14] [µM] | MIC [15] [µM] | MIC [16] [µM] | MIC [17] [µM] | MIC [18] [µM] | MIC [19] [µM] | MIC [20] [µM] | further results |
| --- | --- | --- | --- | --- | --- | --- | --- | --- | --- | --- | --- | --- | --- | --- | --- | --- | --- | --- | --- | --- | --- |
| C/C(=N\NC(=O)c1ccncc1)C(=O)Nc1ccccc1Oc1ccccc1 | > 500 | ≥ 1000 | > 500 | > 500 | > 500 | > 500 | > 500 | > 500 | ≥ 1000 | 16 (≈ 5.99 µg/mL) | > 500 | > 500 | > 500 | 8 (≈ 3 µg/mL) | > 500 | 0.5 (≈ 0.187 µg/mL) | > 500 | > 500 | 0.25 (≈ 0.0936 µg/mL) | 4 (≈ 1.5 µg/mL) | – |
| C/C(=N\NC(=O)c1ccncc1)C(=O)Nc1ccc(Oc2ccccc2)cc1 | > 500 | 500 (≈ 187 µg/mL) | > 500 | > 500 | > 500 | > 500 | > 500 | > 500 | 500 (≈ 187 µg/mL) | 2 (≈ 0.749 µg/mL) | > 500 | > 500 | > 500 | ≤ 1 | > 500 | 0.25 (≈ 0.0936 µg/mL) | > 500 | > 500 | 0.25 (≈ 0.0936 µg/mL) | ≤ 1 | Activity [21]: Non-toxic |
| C/C(=N\NC(=O)c1ccncc1)C(=O)NNC(=O)c1ccncc1 | – | 500 (≈ 163 µg/mL) | – | – | – | – | – | – | 500 (≈ 163 µg/mL) | 16 (≈ 5.22 µg/mL) | – | – | – | 16 (≈ 5.22 µg/mL) | – | 0.5 (≈ 0.163 µg/mL) | – | – | 0.25 (≈ 0.0816 µg/mL) | 8 (≈ 2.61 µg/mL) | MIC [22]: 250 µM (≈ 81.6 µg/mL); MIC [23]: 500 µM (≈ 163 µg/mL) |
| COc1cnc(NS(=O)(=O)c2ccc(NC(=O)/C(C)=N/NC(=O)c3ccncc3)cc2)nc1 | > 500 | ≥ 1000 | > 500 | > 500 | > 500 | > 500 | > 500 | > 500 | ≥ 1000 | 32 (≈ 15 µg/mL) | > 500 | > 500 | > 500 | 32 (≈ 15 µg/mL) | > 500 | 2 (≈ 0.939 µg/mL) | > 500 | > 500 | 2 (≈ 0.939 µg/mL) | 32 (≈ 15 µg/mL) | – |
| C/C(=N\NC(=O)c1ccncc1)C(=O)Nc1ccc(Oc2ccc(Cl)cc2)c(Cl)c1 | > 500 | 500 (≈ 222 µg/mL) | > 500 | > 500 | > 500 | > 500 | > 500 | > 500 | 500 (≈ 222 µg/mL) | 64 (≈ 28.4 µg/mL) | > 500 | > 500 | > 500 | 64 (≈ 28.4 µg/mL) | > 500 | 0.5 (≈ 0.222 µg/mL) | > 500 | > 500 | 0.5 (≈ 0.222 µg/mL) | 32 (≈ 14.2 µg/mL) | – |
| C/C(=N\NC(=O)c1ccncc1)C(=O)Nc1ccc(-c2ccccc2)cc1 | – | > 250 | – | – | – | – | – | – | > 250 | 16 (≈ 5.73 µg/mL) | – | – | – | 8 (≈ 2.87 µg/mL) | – | ≤ 0.25 | – | – | ≤ 0.25 | 8 (≈ 2.87 µg/mL) | hemolysis at 1 h [24]: 0.01% |
| C/C(=N\NC(=O)c1ccncc1)C(=O)Nc1ccc(Oc2ccc(Cl)cc2)cc1 | > 500 | 500 (≈ 204 µg/mL) | > 500 | > 500 | > 500 | > 500 | > 500 | > 500 | 500 (≈ 204 µg/mL) | 4 (≈ 1.64 µg/mL) | > 500 | > 500 | > 500 | 2 (≈ 0.818 µg/mL) | > 500 | 0.5 (≈ 0.204 µg/mL) | > 500 | > 500 | 0.5 (≈ 0.204 µg/mL) | 1 (≈ 0.409 µg/mL) | – |
